Legend:
[1] = Tested for dopamine-sensitive adenylate cyclase stimulation expressed as %DA stimulation at 10 uM; assay type: functional
[2] = target: D(1A) dopamine receptor (Rattus norvegicus) (UniProt P18901); assay: Inhibitory activity against Dopamine receptor D1 by displacement of [3H]fenoldopam from homogenated rat striatum
[3] = Tested for dopamine-sensitive adenylate cyclase stimulation expressed as ED50; assay type: functional
Procedure, shortened: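 EC50 is the concentration giving 50% of the maximal adenylate cyclase stimulation attainable with that same compound.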

[4] = target: D(2) dopamine receptor (Bos taurus) (UniProt P20288); assay: Inhibitory activity against Dopamine receptor D2 by displacement of [3H]spiroperidol from bovine pituitary at 10 uM
[5] = Tested for dopamine-sensitive adenylate cyclase stimulation; assay type: functional

Chain of D(1A) dopamine receptor (Rattus norvegicus) (P18901 whole entry): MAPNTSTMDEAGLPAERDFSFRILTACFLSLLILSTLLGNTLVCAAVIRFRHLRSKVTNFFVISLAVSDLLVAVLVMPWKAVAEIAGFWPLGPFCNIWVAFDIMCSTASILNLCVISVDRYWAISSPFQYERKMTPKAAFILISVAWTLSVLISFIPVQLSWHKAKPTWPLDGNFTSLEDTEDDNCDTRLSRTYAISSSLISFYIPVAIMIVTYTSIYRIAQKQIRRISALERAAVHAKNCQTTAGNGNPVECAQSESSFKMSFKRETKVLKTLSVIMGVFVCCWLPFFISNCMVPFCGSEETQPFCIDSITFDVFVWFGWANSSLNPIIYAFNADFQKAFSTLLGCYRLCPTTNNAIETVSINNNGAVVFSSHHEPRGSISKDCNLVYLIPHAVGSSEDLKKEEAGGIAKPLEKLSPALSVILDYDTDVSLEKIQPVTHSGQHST
Chain of D(2) dopamine receptor (Bos taurus) (P20288 whole entry): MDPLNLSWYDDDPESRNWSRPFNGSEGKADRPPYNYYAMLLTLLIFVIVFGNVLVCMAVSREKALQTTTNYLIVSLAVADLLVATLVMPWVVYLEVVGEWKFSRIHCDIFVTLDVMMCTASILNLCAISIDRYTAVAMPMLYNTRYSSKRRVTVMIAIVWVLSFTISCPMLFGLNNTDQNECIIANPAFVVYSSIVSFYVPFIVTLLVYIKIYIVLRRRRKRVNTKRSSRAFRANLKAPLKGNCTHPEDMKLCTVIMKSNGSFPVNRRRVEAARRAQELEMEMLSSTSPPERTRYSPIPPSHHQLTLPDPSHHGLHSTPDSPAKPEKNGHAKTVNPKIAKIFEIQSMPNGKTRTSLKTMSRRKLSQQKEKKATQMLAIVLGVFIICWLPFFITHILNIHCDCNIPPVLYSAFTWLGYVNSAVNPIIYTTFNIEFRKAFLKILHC

Structure (SMILES)	DA stim [1] [%]	K bind [2] [µM]	ED50 [3] [nM]	inhibition [4] [%]	Control [5] [%]
Oc1cc2c(cc1O)[C@@H](c1ccccc1)CNCC2	66	0.0051	63	–	–
NCCc1ccc(O)c(O)c1	–	–	3500	–	–
Oc1cc2c3c(c1O)CC[C@@H]3CNC[C@@H]2c1ccccc1	62	0.024	430	14	–
Oc1cc2c3c(c1O)CC[C@H]3CNC[C@@H]2c1ccccc1	15	1.22	–	0	20

— ChEMBL document CHEMBL1123794, “Synthesis, conformation, and dopaminergic activity of 5,6-ethano-bridged derivatives of selective dopaminergic 3-benzazepines” (J Med Chem, 1987)
